According to ChEMBL document CHEMBL4837227, “Discovery and development of 2-aminobenzimidazoles as potent antimalarials” (Eur J Med Chem, 2021):
In brackets after ≈: the same amount, converted by molar mass. Blank lines part the entries; values can stand above or below the molecule they belong to. Activity calls are given as the source filed them. No cut-off for these calls is given here.

How the values were obtained:
[1] = system: Plasmodium falciparum; experiment: Antimalarial activity against Plasmodium falciparum 3D7 assessed as reduction in parasite growth measured after 72 hrs by Monash assay based fluorescence analysis; type: functional, organism-based; conditions: 3D7, 72 h
Procedure, shortened: (§1)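 Asynchronous P. falciparum cultures were grown continuously in complete RPMI with 25 mM HEPES, 0.5% Albumax II, 0.37 mM hypoxanthine and 2.0 g/l bicarbonate. They were exposed to serially diluted compound for 72 h. Controls were DMSO (0.01%) and a reference positive control. Fluorescence was read after 2 h in the dark at room temperature. IC50 is mean SEM from technical duplicate or triplicate, at least three biological replicates.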

[2] = Metabolic stability in mouse liver microsomes assessed as intrinsic clearance at 1 uM measured per mg protein for 60 mins in presence of NADPH regenerating system by LC-MS analysis; type: ADME, Microsome; conditions: read-out: CLH
Procedure, shortened: (§2)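 Compound was incubated at 37 °C with liver microsomes at 0.4 mg/mL protein. The reaction was started with an NADPH-regenerating system and quenched at time points over 60 min with acetonitrile containing diazepam as internal standard. No-NADPH controls were quenched at 2, 30 and 60 min.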

[3] = Metabolic stability in human liver microsomes assessed as intrinsic clearance at 1 uM measured per mg protein after 60 mins in presence of NADPH regenerating system by LC-MS analysis; type: ADME, Microsome; conditions: read-out: CLH; procedure, shortened: as §2
[4] = system: Plasmodium falciparum; experiment: Antimalarial activity against artemisinin-resistant Plasmodium falciparum Cam3.II^C580Y expressing K13 mutant assessed as reduction in parasite growth measured after 72 hrs by Monash assay based fluorescence analysis; type: functional, organism-based
Procedure, shortened: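 Asynchronous culture, 72 h compound exposure. Compounds prepared at […] (twice the top concentration) in complete RPMI (25 mM HEPES, 0.5% Albumax II, 0.37 mM hypoxanthine, sodium bicarbonate), then serially diluted. Fluorescence read after 2 h room-temperature dark incubation. Negative control 0.01% DMSO. IC50 as mean SEM, n ≥ 3 biological replicates, each in technical duplicate or triplicate.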

[5] = Selectivity index, ratio of IC50 for cytotoxicity against human HEK293 cells to antiplasmodial activity against Plasmodium falciparum 3D7; type: toxicity, cell-based; conditions: read-out: Ratio IC50
[6] = Metabolic stability in mouse liver microsomes assessed as half-life at 1 uM measured for 60 mins in presence of NADPH regenerating system by LC-MS analysis; type: ADME, Microsome; procedure, shortened: as §2
[7] = Kinetic solubility of the compound at pH 6.5 measured after 30 mins by nephelometry; conditions: buffer, read-out: Kinetic_solubility
[8] = system: Plasmodium falciparum; experiment: Antimalarial activity against artemisinin-sensitive Plasmodium falciparum Cam3.II^rev expressing wild type K13 assessed as reduction in parasite growth measured after 72 hrs by Monash assay based fluorescence analysis; type: functional, organism-based; procedure, shortened: as §1
[9] = system: HEK293; experiment: Cytotoxicity against human HEK293 cells assessed as reduction in cell viability at 50 uM measured after 24 hrs by MTT assay; conditions: hek293, 24 h
[10] = Metabolic stability in human liver microsomes assessed as half-life at 1 uM measured for 60 mins in presence of NADPH regenerating system by LC-MS analysis; type: ADME, Microsome; procedure, shortened: as §2
[11] = Kinetic solubility of the compound at pH 2 measured after 30 mins by nephelometry; type: physicochemical; conditions: buffer, read-out: Kinetic_solubility
Procedure, shortened: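 Compound in DMSO was spiked into 0.01 M HCl (pH ~2.0) at a final DMSO of 1%. After 30 min, nephelometry gave a solubility range.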

[12] = system: Plasmodium falciparum 3D7; experiment: (§3) Binding affinity to Plasmodium falciparum 3D7 AMA1 (104 to 438 residues) expressed in Escherichia coli BL21(DE3) by surface plasmon resonance assay
[13] = system: Plasmodium falciparum; experiment: Antiplasmodial activity against PfATP4 inhibitor SJ557733-resistant Plasmodium falciparum Dd2 assessed as reduction in parasite growth incubated for 72 hrs by Griffith assay based fluorescence analysis; type: functional, organism-based; conditions: Dd2, 72 h
Procedure, shortened: (§4)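 22-point dose-response, 3 per log, final 40 µM top, 0.4% DMSO. 72 h at 37 °C under 90% N2/5% CO2/5% O2. DAPI stain, confocal imaging. IC50 from 4-parameter fit normalised to in-plate puromycin and DMSO controls.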

[14] = system: Plasmodium falciparum; experiment: Selectivity index, ratio of IC50 for antimalarial activity against PfATP4 inhibitor SJ557733-resistant Plasmodium falciparum Dd2 to IC50 of antimalarial activity against Plasmodium falciparum Dd2; type: functional
[15] = system: Plasmodium falciparum; experiment: Antimalarial activity against synchronous ring stage of Plasmodium falciparum Dd2 assessed as parasite growth inhibition incubated for 72 hrs by Griffith assay based fluorescence analysis; type: functional, organism-based; conditions: Dd2, 72 h; procedure, shortened: as §4
[16] = as §3
[17] = system: Plasmodium falciparum; experiment: Antimalarial activity against synchronous ring stage of Plasmodium falciparum 3D7 assessed as parasite growth inhibition incubated for 72 hrs by Griffith assay based fluorescence analysis; type: functional, organism-based; conditions: 3D7, 72 h; procedure, shortened: as §4
[18] = Selectivity index, ratio of IC50 for antimalarial activity against Plasmodium falciparum Dd2 to IC50 of antimalarial activity against Plasmodium falciparum 3D7; type: functional

Structure (SMILES): Nc1nc2ccccc2n1-c1ccc(Cl)cc1O
IC50 [1]: 164 nM

Structure (SMILES): Cc1cc(C)c(O)c(-n2c(N)nc3ccccc32)c1
microsomal CLint at 1 µM [2]: 476 µL/min/mg
microsomal CLint at 1 µM [3]: 10 µL/min/mg
IC50 [4]: 139 nM
selectivity ratio [5]: > 1000
half-life at 1 µM [6]: 0.0667 h
solubility kinetic at 0.5 h [7]: 12.5 µg/mL (≈ 49.3 µM)
IC50 [8]: 133 nM
Activity [9]: Non-Toxic
half-life at 1 µM [10]: 2.88 h
IC50 [1]: 23 nM
solubility kinetic at 0.5 h [11]: > 100 µg/mL

Activity [12]: inactive
Structure (SMILES): N#Cc1ccc(-n2c(N)nc3ccccc32)cc1
IC50 [1]: > 500 nM

Structure (SMILES): N#Cc1cc(NC(=O)[C@H]2c3ccccc3C(=O)N(CC(F)(F)F)[C@@H]2c2cccnc2)ccc1F [SJ-733]
IC50 [13]: > 8000 nM
Ratio IC50 [14]: > 135
IC50 [15]: 58.7 nM

Structure (SMILES): CCCNc1nc2ccccc2n1-c1ccccc1O
IC50 [1]: > 500 nM

Structure (SMILES): Nc1cccc(-c2nc3ccccc3[nH]2)c1
Kd [16]: 500000 nM

Structure (SMILES): Nc1nc2ccccc2n1CCO
IC50 [1]: > 500 nM

Structure (SMILES): COc1ccc(-n2c(N)nc3ccccc32)c(O)c1
microsomal CLint at 1 µM [2]: 271 µL/min/mg
microsomal CLint at 1 µM [3]: 14 µL/min/mg
IC50 [4]: 168 nM
selectivity ratio [5]: > 1000
half-life at 1 µM [6]: 0.1 h
solubility kinetic at 0.5 h [7]: 50 µg/mL (≈ 196 µM)
IC50 [8]: 212 nM
Activity [9]: Non-Toxic
half-life at 1 µM [10]: 2.07 h
IC50 [1]: 43 nM
solubility kinetic at 0.5 h [11]: > 100 µg/mL

Structure (SMILES): CCCCNc1nc2ccccc2n1-c1ccccc1O
IC50 [1]: 278 nM

Structure (SMILES): Nc1nccnc1-c1ccccc1O
IC50 [1]: > 500 nM

Structure (SMILES): Oc1ccccc1-n1cnc2ccccc21
IC50 [1]: > 500 nM

Structure (SMILES): Cc1cccc(O)c1-n1c(N)nc2ccccc21
IC50 [1]: 135 nM

Activity [12]: inactive
Structure (SMILES): Nc1ccccc1-n1c(N)nc2ccccc21
IC50 [1]: > 500 nM

Structure (SMILES): Oc1ccccc1-n1c(NCC2CCCCC2)nc2ccccc21
IC50 [1]: 224 nM

Activity [12]: inactive
Structure (SMILES): Nc1nc2ccccc2n1-c1ccccc1F
IC50 [1]: > 500 nM

Structure (SMILES): Nc1nc2ccccc2n1-c1ccncc1O
IC50 [1]: > 500 nM

Structure (SMILES): Cc1cccc(-n2c(N)nc3ccccc32)c1O
IC50 [1]: 61 nM

Structure (SMILES): Nc1nc2ccccc2n1-c1cc(Cl)ccc1O
IC50 [1]: 162 nM

Structure (SMILES): Nc1nc2ccccc2n1[C@H]1CCC[C@@H]1O
IC50 [1]: > 500 nM

Activity [12]: inactive
Structure (SMILES): Cc1ccc(-n2c(N)nc3ccccc32)cc1
IC50 [1]: > 500 nM

Structure (SMILES): Oc1ccccc1-n1c(NCc2ccccc2)nc2ccccc21
IC50 [1]: > 500 nM

Activity [12]: inactive
Structure (SMILES): COc1cccc(-n2c(N)nc3ccccc32)c1
IC50 [1]: > 500 nM

Structure (SMILES): Nc1nc2ccccc2n1-c1c(O)cccc1Cl
IC50 [1]: > 500 nM

Structure (SMILES): Oc1cccc(-c2nc3ccccc3[nH]2)c1
Kd [16]: 800000 nM

Activity [12]: inactive
Structure (SMILES): Nc1nc2ccccc2n1-c1ccccc1CO
IC50 [1]: > 500 nM

Structure (SMILES): COc1ccc(C[C@H](N)C(=O)N[C@H]2[C@@H](O)[C@H](n3cnc4c(N(C)C)ncnc43)O[C@@H]2CO)cc1 [PUROMYCIN]
IC50 [17]: 149 nM
Ratio IC50 [18]: 0.8
IC50 [15]: 114 nM

Activity [12]: inactive
Structure (SMILES): Nc1nc2ccccc2n1-c1ccc(O)cc1
IC50 [1]: > 500 nM

Structure (SMILES): COc1cccc(-n2c(N)nc3ccccc32)c1O
IC50 [1]: 55 nM

Structure (SMILES): CC(C)CNc1nc2ccccc2n1-c1ccccc1O
IC50 [1]: 356 nM

Structure (SMILES): Oc1ccccc1-n1c(NCC2CC2)nc2ccccc21
IC50 [1]: > 500 nM

Structure (SMILES): Nc1nc2ccccc2n1-c1ccc2cccnc2c1O
IC50 [1]: > 500 nM

Structure (SMILES): Cc1ccc(-n2c(N)nc3ccccc32)c(O)c1
microsomal CLint at 1 µM [2]: 97 µL/min/mg
microsomal CLint at 1 µM [3]: 11 µL/min/mg
IC50 [4]: 81 nM
selectivity ratio [5]: > 1000
half-life at 1 µM [6]: 0.3 h
solubility kinetic at 0.5 h [7]: 25 µg/mL (≈ 104 µM)
IC50 [13]: 17.5 nM
Ratio IC50 [14]: 0.5
IC50 [8]: 140 nM
IC50 [17]: 13.5 nM
Ratio IC50 [18]: 2.3
IC50 [15]: 31.7 nM
Activity [9]: Non-Toxic
half-life at 1 µM [10]: 2.7 h
IC50 [1]: 42 nM
solubility kinetic at 0.5 h [11]: > 100 µg/mL

Structure (SMILES): Nc1nc2cccnc2n1-c1ccccc1O
IC50 [1]: > 500 nM
